Assay results reported in ChEMBL document CHEMBL2062416, “Synthesis and biological evaluation of some novel 1-indanone thiazolylhydrazone derivatives as anti-Trypanosoma cruzi agents” (Eur J Med Chem, 2012).

Experiments:
Trypanosoma cruzi [1] = assay: Trypanocidal activity against bloodstream trypomastigotes of Trypanosoma cruzi infected in mouse blood assessed as lytic effect after 24 hrs; format: functional, organism-based
Procedure, shortened: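 Blood from infected CF1 mice (Tulahuen, Tul 2) diluted to 1.5×10^6 trypomastigotes/mL; compounds 0.30–350 µM, duplicates, 24 h. Live parasites counted in Neubauer chamber; %I = [1−CDt/CDc]×100 versus untreated. IC50 by linear regression of %I on log concentration. Means ± SD of three experiments.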

Vero = assay: Cytotoxicity against african green monkey Vero cells up to 100 uM after 24 hrs by MTT assay; format: cell-based; settings: chlorocebus sabaeus
Procedure, shortened: (§1)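 Vero cells grown in MEM or RPMI with 10% FBS, penicillin, streptomycin, glutamine; seeded at 9×10^5 cells/mL, compounds (12.5–200.0 µM) added after 48 h, 24 h exposure. PBS wash, MTT at 0.5 mg/mL final, 1 h 37 °C, formazan dissolved in DMSO, A570 with blank subtraction. Repeated at least three times, four samples per assay.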

Trypanosoma cruzi [2] = assay: Trypanocidal activity against epimastigotes of Trypanosoma cruzi Tulahuen 2 assessed as inhibition of parasite growth after 4 days by trypan blue staining; format: functional, organism-based; settings: Tulahuen 2, 96 h
Procedure, shortened: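 Epimastigotes (Tulahuen, Tul 2) from 5-day cultures grown at 28 °C in liver/infusion medium with hemin, started at 1.5–2.5×10^6 cells/mL, exposed 4 days to compounds (typically 1.50–15 or 0.5–2.5 µM), triplicate; benznidazole 2.50–15 µM positive control. Motile cells counted in Neubauer chamber; %I from density change versus untreated; IC50 by linear regression on log concentration.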

[3] = target: Cruzipain (Trypanosoma cruzi) (UniProt P25779); assay: Inhibition of epimastigotes of Trypanosoma cruzi cruzipain using Bz-Pro-Phe-Arg-pNA as substrate at 50 uM by spectrophotometric analysis
Procedure, shortened: (§2)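 Cruzipain purified from epimastigote cell-free extract by ConA-Sepharose affinity chromatography. 1 mL reaction: Tris-acetate pH 8.2 (50 µmol), 2-mercaptoethanol (10 µmol), Bz-Pro-Phe-Arg-pNA (0.3 µmol); followed at 410 nm. Compounds added in DMSO; vehicle controls with matching DMSO; E-64 reference inhibitor. Percent inhibition relative to enzyme without drug.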

[4] = target: Cruzipain (Trypanosoma cruzi) (UniProt P25779); assay: Inhibition of epimastigotes of Trypanosoma cruzi cruzipain using Bz-Pro-Phe-Arg-pNA as substrate at 20 uM by spectrophotometric analysis; procedure, shortened: as §2
Trypanosoma cruzi [5] = assay: Trypanocidal activity against amastigotes of Trypanosoma cruzi expressing beta-galactosidase gene infected in mouse J774 cells assessed as inhibition of parasite growth after 7 days; format: functional, organism-based; settings: J774, 168 h
Procedure, shortened: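 J774 macrophages, 5×10^3/well, infected with β-galactosidase-expressing blood trypomastigotes (clone C4) at 10:1 parasite:cell for 24 h, washed, then compounds (2–100 µM) in phenol red-free RPMI, duplicates, 7 days. Developed with 1% NP-40 and 100 µM CPRG, 4 h 37 °C, A570; uninfected ± compound wells correct colour. IC50 by linear regression of %I against log concentration.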

[6] = target: Cruzipain (Trypanosoma cruzi) (UniProt P25779); assay: Inhibition of epimastigotes of Trypanosoma cruzi cruzipain using Bz-Pro-Phe-Arg-pNA as substrate at 10 uM by spectrophotometric analysis; procedure, shortened: as §2
Trypanosoma cruzi [7] = assay: Inhibition of ergosterol biosynthesis in epimastigotes of Trypanosoma cruzi assessed as ratio of squalene/ergosterol at 25 uM after 24 hrs by TLC analysis (reference value: 0.76); format: functional
[8] = Cytotoxicity against african green monkey Vero cells after 24 hrs by MTT assay; format: cell-based; settings: chlorocebus sabaeus; procedure, shortened: as §1

Chain of Cruzipain (Trypanosoma cruzi) (P25779 123-467 limits assumed): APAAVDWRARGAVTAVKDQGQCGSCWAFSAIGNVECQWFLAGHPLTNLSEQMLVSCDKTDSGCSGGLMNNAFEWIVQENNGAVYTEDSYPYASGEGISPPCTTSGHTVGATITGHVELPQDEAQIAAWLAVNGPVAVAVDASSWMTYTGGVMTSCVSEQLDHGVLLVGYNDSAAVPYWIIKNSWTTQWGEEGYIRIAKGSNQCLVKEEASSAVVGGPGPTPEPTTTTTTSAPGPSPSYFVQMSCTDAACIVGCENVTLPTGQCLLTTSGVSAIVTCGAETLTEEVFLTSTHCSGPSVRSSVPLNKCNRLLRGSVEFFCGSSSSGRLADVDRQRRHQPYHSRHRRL

| Structure (SMILES) | IC50 (Trypanosoma cruzi [1]) [µM] | Activity (Vero) | IC50 (Trypanosoma cruzi [2]) [µM] | inhibition [3] [%] | inhibition [4] [%] | IC50 (Trypanosoma cruzi [5]) [µM] | inhibition [6] [%] | Ratio (Trypanosoma cruzi [7]) | CC50 at 24 h [8] [µM] |
| --- | --- | --- | --- | --- | --- | --- | --- | --- | --- |
| Clc1ccc(-c2csc(N/N=C3\CCc4ccccc43)n2)cc1 | 308 | Non-toxic | 8.62 | – | – | – | – | – | – |
| Cc1ccc(-c2csc(N/N=C3\CCc4ccc(C)cc43)n2)cc1 | 49.5 | Non-toxic | 4.08 | 0 | 0 | 0.27 | 3 | 0.8 | – |
| O=C(Cn1ccnc1[N+](=O)[O-])NCc1ccccc1 [BENZNIDAZOLE] | 30.3 | – | 5.39 | – | – | – | – | – | 82.8 |
| CC(C)C[C@H](NC(=O)[C@H]1O[C@@H]1C(=O)O)C(=O)NCCCCN=C(N)N | – | – | – | – | – | – | 62 | – | – |
| COc1cccc2c1CC/C2=N\Nc1nc(-c2ccc(Cl)cc2)cs1 | 19.7 | Non-toxic | 11.8 | 0 | 0 | 0.84 | 0 | – | – |
| COc1cc2c(cc1OC)/C(=N/Nc1nc(-c3ccc(C)cc3)cs1)CC2 | 69.6 | Non-toxic | > 15 | 0 | 0 | 7.72 | 0 | – | – |
| Cc1cccc2c1CC/C2=N\Nc1nc(-c2ccccc2)cs1 | 48.9 | Non-toxic | 7.08 | 0 | 0 | 0.68 | 3 | – | – |
| c1ccc(-c2csc(N/N=C3\CCc4ccccc43)n2)cc1 | > 500 | Non-toxic | 19 | – | – | – | – | – | – |
| COc1cc2c(cc1OC)/C(=N/Nc1nc(-c3ccccc3)cs1)CC2 | 195 | Non-toxic | 10.1 | – | – | – | – | – | – |
| Cc1ccc2c(c1)CC/C2=N\Nc1nc(-c2ccc(Cl)cc2)cs1 | 372 | Non-toxic | 7.15 | – | – | – | – | – | – |
| Cc1ccc2c(c1)CC/C2=N\Nc1nc(-c2ccccc2)cs1 | 172 | Non-toxic | 4.69 | – | – | – | – | – | – |
| COc1cc2c(cc1OC)/C(=N/Nc1nc(-c3ccc(Cl)cc3)cs1)CC2 | 404 | Non-toxic | 7.17 | – | – | – | – | – | – |
| Cc1ccc(-c2csc(N/N=C3\CCc4cc(C)ccc43)n2)cc1 | 87 | Non-toxic | 5.24 | 0 | 0 | 1.35 | 0 | – | – |
| Cc1ccc(-c2csc(N/N=C3\CCc4c(C)cccc43)n2)cc1 | 17.2 | Non-toxic | 4.36 | 0 | 2 | 0.72 | 4 | 2.92 | – |
| CN(C/C=C/C#CC(C)(C)C)Cc1cccc2ccccc12 [TERBINAFINE] | – | – | – | – | – | – | – | 1.54 | – |
| Cc1ccc2c(c1)/C(=N/Nc1nc(-c3ccc(Cl)cc3)cs1)CC2 | 61.1 | Non-toxic | 8.59 | – | – | – | – | – | – |
| Cc1ccc2c(c1)/C(=N/Nc1nc(-c3ccccc3)cs1)CC2 | 22.7 | Non-toxic | 4.27 | 0 | 0 | 3.96 | 3 | – | – |
| Cc1cccc2c1CC/C2=N\Nc1nc(-c2ccc(Cl)cc2)cs1 | 20 | Non-toxic | 4.53 | 3 | 0 | 0.09 | 3 | 1.25 | – |
| Cc1ccc(-c2csc(N/N=C3\CCc4ccccc43)n2)cc1 | > 500 | Non-toxic | > 15 | 5 | 5 | – | 8 | 0.76 | – |
| O=[N+]([O-])c1cccc2c1CC/C2=N\Nc1nc(-c2ccc(Cl)cc2)cs1 | 597 | Non-toxic | 17.1 | – | – | – | – | – | – |
